Drawing on ChEMBL document CHEMBL1131714, “Piperidine-renin inhibitors compounds with improved physicochemical properties” (Bioorg Med Chem Lett, 1999), this text covers IC50 and chromatographic logD for 20 molecules.

For data set [1], the target named is T1, Renin (Homo sapiens, UniProt P00797).
T1 sequence (P00797 whole entry): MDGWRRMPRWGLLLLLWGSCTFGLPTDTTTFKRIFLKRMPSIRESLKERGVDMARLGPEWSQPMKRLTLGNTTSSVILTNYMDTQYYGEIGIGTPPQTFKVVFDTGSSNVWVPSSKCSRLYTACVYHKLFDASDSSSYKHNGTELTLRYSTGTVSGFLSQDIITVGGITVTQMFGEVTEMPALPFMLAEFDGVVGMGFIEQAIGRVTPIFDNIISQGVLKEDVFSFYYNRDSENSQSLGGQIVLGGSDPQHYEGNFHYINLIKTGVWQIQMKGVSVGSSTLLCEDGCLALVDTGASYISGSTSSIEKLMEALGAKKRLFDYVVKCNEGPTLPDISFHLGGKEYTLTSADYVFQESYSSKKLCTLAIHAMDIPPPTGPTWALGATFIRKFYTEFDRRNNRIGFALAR
As to the kind of experiment: Inhibitory activity against human plasma renin. Type of data set: cell-free.

In data set [2] the target is T1, Renin. As to the kind of experiment: Inhibitory activity against purified recombinant human renin.
Data set [3] can be described thus: Distribution coefficient at pH 7.4. The data set is classed as physicochemical. The conditions noted are these: RP-HPLC, read-out: Log Kw. Put shortly: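 Log Kw read as log D by HPLC in 20 mM MOPS buffer, pH 7.4, on an LC-ABZ column ([…]) fitted with an LC-ABZ precolumn (20x46 mm).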

Structures are written as SMILES.

Take `c1ccc(COCCCOc2ccc([C@H]3CCNC[C@@H]3OCc3ccc4cccnc4c3)cc2)cc1` (racemic): the IC50 at Renin [1] came to 810 nM; at Renin [2] it was 12 nM.
With `c1ccc(COCCCOc2ncc([C@H]3CCNC[C@@H]3OCc3ccc4ccccc4c3)cn2)cc1` (racemic), the IC50 at Renin [1] amounted to 8200 nM; at Renin [2], 820 nM. In data set [3], the chromatographic logD came out at 4.4.
In the same order, the values of `O[C@@H]1CNC[C@H](OCc2ccc3ccccc3c2)[C@H]1c1ccc(OCCCOCc2ccccc2)cc1` (racemic) are 1400 nM, 6.4 nM and 4.9.
Regarding `c1ccc(COCCCOc2ccc([C@H]3CCNC[C@@H]3OCc3ccc4c(c3)NCCC4)cc2)cc1` (racemic), the IC50 amounted to 330 nM against Renin [1] and 5.1 nM on Renin [2].
As for `c1ccc(COCCCOc2ccc([C@H]3CCNC[C@@H]3OCc3ccc4cc(OCCN5CCOCC5)ccc4c3)cc2)cc1` (racemic), the values for the IC50 on Renin [1] and at Renin [2] were 1400 nM and 22 nM, respectively.
`COc1ccccc1COCCCOc1ccc([C@H]2CCNC[C@@H]2OCc2ccc3ccc(=O)[nH]c3c2)cc1` (racemic): the IC50 against Renin [1] was determined as 110 nM; on Renin [2], 8 nM. Besides, the chromatographic logD in data set [3] was found to be 3.9.
The like results for `COc1ccccc1COCCCOc1ccc([C@H]2CCNC[C@@H]2OCc2cc(OC)c3ccccc3c2OC)cn1` (racemic) were, in that order, 110 nM, 0.5 nM and 4.7.
Turning to `c1ccc(COCCCOc2ccc([C@H]3CCNC[C@@H]3OCc3ccc4ccc(OCCN5CCOCC5)cc4c3)cc2)cc1` (racemic), the IC50 came out at 130 nM against Renin [1] and 12 nM on Renin [2]. For the same molecule, the chromatographic logD in data set [3] was found to be 5.6.
In the same order, the values of `c1ccc(COCCCOc2ccc([C@H]3[C@H](CSc4ccncc4)CNC[C@@H]3OCc3ccc4ccccc4c3)cc2)cc1` (racemic) are 490 nM, 0.4 nM and 5.8.
Consider `c1ccc(COCCCOc2ccc([C@@H]3[C@@H](OCc4ccc5ccccc5c4)CNC[C@H]3OCCN3CCOCC3)cc2)cc1` (racemic), for which the IC50 at Renin [1] was 380 nM; on Renin [2] it was 1.8 nM.
The like results for `COc1ccccc1COCCCOc1ccc([C@H]2CCNC[C@@H]2OCc2ccc3cccnc3c2)cc1` (racemic) were, in that order, 160 nM and 4 nM.
Consider `c1ccc(COCCCOc2ccc([C@H]3CCNC[C@@H]3OCc3ccc4ccccc4c3)cn2)cc1` (racemic), for which the IC50 at Renin [1] was determined as 7100 nM; at Renin [2] it was 590 nM. For the same molecule, the chromatographic logD in data set [3] is 5.1.
In the same order, the values of `COc1ccccc1COCCCOc1ncc([C@H]2CCNC[C@@H]2OCc2cc(OC)c3ccccc3c2OC)cn1` (racemic) are 160 nM, 10 nM and 4.1.
`O[C@H]1CNC[C@H](OCc2ccc3ccccc3c2)[C@H]1c1ccc(OCCCOCc2ccccc2)cc1` (racemic): the IC50 against Renin [1] was determined as 10000 nM; at Renin [2], 9 nM.
In the same order, the values of `c1ccc(COCCCOc2ccc([C@H]3CCNC[C@@H]3OCc3ccc4ccccc4c3)cc2)cc1` (racemic) are 1300 nM and 5 nM.
The like results for `c1ccc(COCCCOc2ccc([C@H]3[C@H](COCCN4CCOCC4)CNC[C@@H]3OCc3ccc4ccccc4c3)cc2)cc1` (racemic) were, in that order, 160 nM and 3.3 nM.
The like results for `O=S(=O)(O)OC[C@@H]1CNC[C@H](OCc2ccc3ccccc3c2)[C@H]1c1ccc(OCCCOCc2ccccc2)cc1` (racemic) were, in that order, 1900 nM and 2.3 nM.
Consider `c1ccc(COCCCOc2ccc([C@H]3[C@H](Cn4cncn4)CNC[C@@H]3OCc3ccc4ccccc4c3)cc2)cc1` (racemic), for which the IC50 amounted to 190 nM at Renin [1] and 0.92 nM at Renin [2].
Consider `COc1ccccc1COCCCOc1ccc([C@H]2CCNC[C@@H]2OCc2ccc3c(c2)NCCC3)cc1` (racemic), for which the IC50 on Renin [1] stood at 37 nM; on Renin [2] it was 0.67 nM. Further, the chromatographic logD in data set [3] turned out to be 3.8.
Regarding `COc1ccccc1COCCCOc1ccc([C@H]2CCNC[C@@H]2OCc2cc(OC)c3ccccc3c2OC)cc1` (racemic), the IC50 was found to be 12 nM against Renin [1] and 0.087 nM on Renin [2]. Moreover, the chromatographic logD in data set [3] is 5.4.

As a reminder, the IC50 is the midpoint of a concentration-inhibition curve.
